Assay results from ChEMBL document CHEMBL1125450, “Synthesis and in vitro characterization of novel amino terminally modified oxotremorine derivatives for brain muscarinic receptors” (J Med Chem, 1992).

How the values were obtained:
[1] = biological target: T1, Muscarinic acetylcholine receptor M1 (Rattus norvegicus) (UniProt P08482); test: Intrinsic activity against Muscarinic acetylcholine receptor M1 in rat cortex (activity expressed as % response of that produced by carbachol); assay type: functional
T1 sequence (whole entry): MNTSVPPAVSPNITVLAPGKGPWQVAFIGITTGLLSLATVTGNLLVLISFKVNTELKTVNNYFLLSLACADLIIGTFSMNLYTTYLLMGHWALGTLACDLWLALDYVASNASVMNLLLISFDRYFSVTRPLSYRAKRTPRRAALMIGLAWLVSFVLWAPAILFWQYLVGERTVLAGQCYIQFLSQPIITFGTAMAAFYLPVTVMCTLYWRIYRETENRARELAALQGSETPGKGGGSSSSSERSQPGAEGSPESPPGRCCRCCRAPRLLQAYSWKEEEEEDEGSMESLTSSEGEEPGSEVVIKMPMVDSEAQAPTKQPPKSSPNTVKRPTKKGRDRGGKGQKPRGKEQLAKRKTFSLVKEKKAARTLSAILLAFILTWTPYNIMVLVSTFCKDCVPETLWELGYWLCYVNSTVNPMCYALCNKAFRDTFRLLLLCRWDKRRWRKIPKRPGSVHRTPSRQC
Procedure, shortened: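 Dissociated male Sprague-Dawley rat cortex, rejuvenated in oxygenated Krebs-Henseleit (final step with 10 mM Li+), labeled 60 min at 37 °C with [3H]inositol. Compound at 1 mM added for 60 min under 95% O2/5% CO2; [3H]inositol 1-phosphate isolated on Dowex. Response scaled to 1 mM carbachol PI hydrolysis (100%).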

[2] = biological target: T2, Muscarinic acetylcholine receptor M2 (Rattus norvegicus) (UniProt P10980); test: Intrinsic activity against muscarinic acetylcholine receptor M2 in rat striatum (activity expressed as % response of that produced by carbachol); assay type: functional, tissue-based
T2 sequence (whole entry): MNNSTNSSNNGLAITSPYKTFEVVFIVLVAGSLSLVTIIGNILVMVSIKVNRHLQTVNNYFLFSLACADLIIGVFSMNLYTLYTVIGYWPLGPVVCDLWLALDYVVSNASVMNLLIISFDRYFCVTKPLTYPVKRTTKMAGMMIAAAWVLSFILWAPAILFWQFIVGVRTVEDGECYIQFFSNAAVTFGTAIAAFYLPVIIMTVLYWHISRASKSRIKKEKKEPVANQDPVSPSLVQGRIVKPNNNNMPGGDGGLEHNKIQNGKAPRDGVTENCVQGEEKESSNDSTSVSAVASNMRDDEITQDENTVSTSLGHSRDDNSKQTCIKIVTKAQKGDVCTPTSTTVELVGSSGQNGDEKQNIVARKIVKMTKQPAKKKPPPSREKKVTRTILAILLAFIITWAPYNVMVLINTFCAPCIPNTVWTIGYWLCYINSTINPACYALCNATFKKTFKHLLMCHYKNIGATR
Procedure, shortened: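 Dissociated rat striatum prelabeled 45 min at 37 °C with [3H]adenine, then 30 min with 1.5 mM IBMX before 10 µM forskolin plus 100 µM compound for 10 min; stopped with TCA, [3H]cAMP by ion-exchange columns. Inhibition of cAMP scaled to that of 100 µM carbachol (100%).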

[3] = biological target: T3, Muscarinic acetylcholine receptor M1 (Rattus norvegicus, UniProt P08482); test: Compound was evaluated for its binding affinity towards muscarinic acetylcholine receptor in rat cortex
T3 sequence (P08482 whole entry): T1 sequence (whole entry)
Procedure, shortened: (§1)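 Rat fronto-parietal cortex homogenised 1:200 w/v in 50 mM Na-K phosphate, pH 7.4; 0.5 mg tissue competed against [3H]pirenzepine (6 nM) for 1 h at 25 °C, filtered on polyethylenimine-treated GF/B. Nonspecific binding with 10 µM atropine. IC50 converted to Ki by Cheng-Prusoff.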

[4] = biological target: T4, Muscarinic acetylcholine receptor M2 (Rattus norvegicus, UniProt P10980); test: Compound was evaluated for its binding affinity towards muscarinic acetylcholine receptor M2 in rat brainstem; assay type: tissue-based, Brain
T4 sequence (P10980 whole entry): T2 sequence (whole entry)
Procedure, shortened: (§2)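 Rat pons-medulla homogenised 1:200 w/v in 50 mM sodium phosphate, pH 7.4; 0.5 mg tissue with 0.2 nM [3H]QNB and varying unlabeled ligand, 75 min at 25 °C. IC50 corrected to Ki by Cheng-Prusoff.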

[5] = biological target: T4, Muscarinic acetylcholine receptor M2; test: Compound was evaluated for its binding affinity towards M2 receptor in rat brainstem; assay type: tissue-based, Brain
[6] = biological target: T3, Muscarinic acetylcholine receptor M1; test: Compound was evaluated for its binding affinity towards M1 receptor in rat cortex
[7] = biological target: T3, Muscarinic acetylcholine receptor M1; test: Compound was evaluated for its binding affinity towards Muscarinic acetylcholine receptor M1 in rat cortex; procedure, shortened: as §1
[8] = biological target: T4, Muscarinic acetylcholine receptor M2; test: Compound was evaluated for its binding affinity towards Muscarinic acetylcholine receptor M2 in rat brainstem; assay type: tissue-based, Brain; procedure, shortened: as §2

SMILES | Response [1] | Ki [3] | Ki [4] | Ki [5] | Ki [6] | also measured
O=C1CCCN1CC#CCN1CCC1 | 46.2% | 2.25 µM | 0.0274 µM |  |  | Response [2]: 105%
O=C1CCCN1CC#CC[C@@H]1CCCN1 |  |  |  | 5.64 µM | 40.5 µM | 
CN(C)CC#CCN1CCCC1=O |  |  |  |  |  | Ki [7]: 15.9 µM; Ki [8]: 0.926 µM
CN1CCC[C@@H]1CC#CCN1CCCC1=O |  |  |  | 5.86 µM | 5.46 µM | 
O=C1CCCN1CC#CCN1CCCC1 [OXOTREMORINE] | 13.7% | 0.196 µM | 0.084 µM |  |  | 
CCN(C)CC#CCN1CCCC1=O | 2.75% | 2.69 µM | 0.813 µM |  |  | Response [2]: 91.6%
CNCC#CCN1CCCC1=O | 5.7% | 65.5 µM | 38.1 µM |  |  | Response [2]: 36.3%
CN1CCC[C@H]1CC#CCN1CCCC1=O |  |  |  | 10.8 µM | 10.5 µM | 
CN1CCCC[C@H]1CC#CCN1CCCC1=O |  |  |  | 7.06 µM | 5.38 µM | 
O=C1CCCN1CC#CC[C@@H]1CCCCN1 |  |  |  | 15.8 µM | 27.6 µM | 
CN1CCCC[C@@H]1CC#CCN1CCCC1=O |  |  |  | 3.66 µM | 1.2 µM | 
O=C1CCCN1CC#CC[C@H]1CCCCN1 |  |  |  | 0.636 µM | 3.03 µM | 
O=C1CCCN1CC#CC[C@H]1CCCN1 |  |  |  | 2.46 µM | 3.07 µM | 
